Drawing on ChEMBL document CHEMBL1157958, “Phenolic compounds from the roots of Lindera fruticosa” (J Nat Prod, 2006), this text covers inhibition and IC50 for 8 compounds.

In experiment [1] the target is T1, Sterol O-acyltransferase 1 (Homo sapiens) (UniProt P35610).
T1 sequence (whole entry): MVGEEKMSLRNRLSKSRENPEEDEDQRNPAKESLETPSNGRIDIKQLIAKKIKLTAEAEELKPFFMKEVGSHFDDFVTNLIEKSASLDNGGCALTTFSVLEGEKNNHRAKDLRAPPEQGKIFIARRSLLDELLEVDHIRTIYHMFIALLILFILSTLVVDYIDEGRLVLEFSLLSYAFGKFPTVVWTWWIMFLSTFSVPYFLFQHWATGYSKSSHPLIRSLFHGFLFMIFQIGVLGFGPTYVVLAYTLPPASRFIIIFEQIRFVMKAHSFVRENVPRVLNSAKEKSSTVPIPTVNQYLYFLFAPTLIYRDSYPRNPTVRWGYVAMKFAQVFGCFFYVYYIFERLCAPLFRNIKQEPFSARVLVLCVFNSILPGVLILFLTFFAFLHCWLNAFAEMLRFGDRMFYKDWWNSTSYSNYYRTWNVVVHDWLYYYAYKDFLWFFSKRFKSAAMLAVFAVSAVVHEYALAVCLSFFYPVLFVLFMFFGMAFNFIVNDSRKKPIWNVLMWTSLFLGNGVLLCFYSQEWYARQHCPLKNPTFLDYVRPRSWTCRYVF
Put plainly: Inhibition of human ACAT1 at 0.4 mM. The procedure, abridged:
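Human ACAT-1 inhibition, run by the Brecher and Chan method with slight modifications. Test concentration 0.4 mM; read-out is percent inhibition; data are mean ± standard deviation of three replicates.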

Experiment [2] in a line: Antioxidant activity assessed as inhibition of LDL oxidation. The class given is functional. The method in brief:
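LDL oxidation inhibition, run by a literature method with slight modifications. IC50 in µM; data are mean ± standard deviation of three replicates.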

The structures appear in SMILES notation. pIC50: −log10 of the molar value.

The inhibition is how much of the control response was suppressed. A lower inhibition goes with little suppression. Usually pIC50 stands for −log10 of the IC50, conventionally taken in molar units.

In turn, `COc1cc(O)cc(-c2ccccc2)c1` gave an inhibition in experiment [1] of 30%. Besides, in experiment [2], the pIC50 is 4.81.
The corresponding values for `COc1cccc(O)c1C(=O)OCc1ccccc1` are 46% and 3.32.
The corresponding values for `O=c1c2cc(O)ccc2oc2cccc(O)c12` are 31% and 3.41.
As for `COc1cc(OC)cc(-c2ccccc2)c1`, the inhibition in experiment [1] is 43%. Further, in experiment [2], the pIC50 is 4.32.
For `COc1c([C@@H](O)c2ccccc2)ccc2c1OCO2` the same measures were 31% and 3.72.
Consider `COc1c(O)ccc2oc3c(O)cc(O)cc3c(=O)c12`, for which the inhibition in experiment [1] came out at 7%. Besides, in experiment [2], the pIC50 was 4.59.
In experiment [1], `COc1c(C(=O)c2ccccc2)ccc2c1OCO2` returned an inhibition of 54%. The pIC50 in experiment [2] was 3.28.
For `CC(C)(Sc1cc(C(C)(C)C)c(O)c(C(C)(C)C)c1)Sc1cc(C(C)(C)C)c(O)c(C(C)(C)C)c1` [PROBUCOL], the negative logarithm of the IC50 (pIC50) in experiment [2] is 5.37.
